STAT3 activator = STAT3 signaling activation. AID 871. 190,000 tested, 0.91% active. activation (% of control), % at 5.6 µM. U3A cells, IL-6 STAT3-luciferase reporter, luminescence; 100% = signal with IL-6 EC80 alone;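 active means activation above the screen-wide mean of compound activation plus 3 SD, cut at about 130% in these data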;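 further: 0% = background luminescence of wells with medium and substrate only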
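Detection: reporter luminescence signal / Assay system: STAT1-lacking human U3A cells, STAT3 luciferase reporter / Incubation: compound pre-incubation 1 h before IL-6, then 6 h stimulation at 37 °C / Control set: IL-6-only high control / Read-out: % activation relative to IL-6 control / Probe or stimulus: Interleukin-6, 33 ng/mL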
AHR act = human AHR activation; P35869; AHR-responsive luciferase reporter cells, luminescence; activation, % at 5 µM; 320,000 tested, 2.5% active; AID 2796; in the data active means activation above about 47%;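 further: 0% = vehicle wells and 100% = reference agonist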
Target sequence (P35869 whole entry, looked up): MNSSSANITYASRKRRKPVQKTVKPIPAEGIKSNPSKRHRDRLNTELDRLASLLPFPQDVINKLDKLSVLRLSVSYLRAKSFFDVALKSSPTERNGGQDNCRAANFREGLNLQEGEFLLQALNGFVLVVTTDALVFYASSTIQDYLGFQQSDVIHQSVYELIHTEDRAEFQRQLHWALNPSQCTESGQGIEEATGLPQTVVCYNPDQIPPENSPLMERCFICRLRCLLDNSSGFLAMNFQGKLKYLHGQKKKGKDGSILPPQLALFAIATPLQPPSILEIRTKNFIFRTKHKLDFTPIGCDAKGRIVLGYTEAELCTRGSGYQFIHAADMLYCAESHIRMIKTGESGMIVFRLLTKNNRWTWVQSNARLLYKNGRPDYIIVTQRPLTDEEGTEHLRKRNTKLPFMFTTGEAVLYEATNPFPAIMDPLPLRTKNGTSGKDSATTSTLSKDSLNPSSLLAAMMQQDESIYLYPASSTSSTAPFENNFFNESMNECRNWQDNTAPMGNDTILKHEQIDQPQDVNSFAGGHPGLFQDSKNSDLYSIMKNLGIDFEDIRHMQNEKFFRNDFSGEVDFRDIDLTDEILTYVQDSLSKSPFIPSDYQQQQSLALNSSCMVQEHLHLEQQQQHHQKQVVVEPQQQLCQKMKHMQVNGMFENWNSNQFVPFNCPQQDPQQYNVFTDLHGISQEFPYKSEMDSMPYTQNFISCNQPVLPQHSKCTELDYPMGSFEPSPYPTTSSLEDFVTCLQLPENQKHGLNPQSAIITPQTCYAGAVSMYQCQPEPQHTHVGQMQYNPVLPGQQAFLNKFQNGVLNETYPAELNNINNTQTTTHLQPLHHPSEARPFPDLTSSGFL
ABCB6 inh 2 = human ABCB6 transporter inhibition | 360,000 tested, 0.19% active | AID 602162 | fluorescence ratio to DMSO, % at 10 µM | Q9NP58 | K562-ABCB6 porphyrin accumulation, flow cytometry, 1 h; active compounds read low;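 active means fluorescence ratio to DMSO below 75%, the collection mean minus 3 SD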;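 further: signal is porphyrin accumulated inside mitochondria; 100% equals median channel fluorescence of DMSO control wells; lower ratio means ABCB6 inhibition with less porphyrin fluorescence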
FXN GAA850 act = frataxin GAA850 promoter activation; 360,000 tested, 0.56% active; HEK293 lucGAA850 FXN promoter luciferase reporter, 24 h; percent of 10 µM SAHA response; AID 540364; activation, % at 6 µM;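 active means activation above the average of all compounds screened plus 3 SD, cutoff fixed separately per campaign, cut at about 7.5% in these data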;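 further: 0% = DMSO wells and 100% = 10 µM SAHA wells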
Active calls of the source: *; / = no result shown. Hits are enriched below; roughly 3.3% of the tested compounds scored in any of these assays.

SMILES	STAT3 activator	AHR act	ABCB6 inh 2	FXN GAA850 act
CC(=O)N(C)c1ccc(NC(=S)Nc2cccc3ccccc23)cc1	99	36	105	2
Cc1ccccc1N=C1NC(=O)/C(=C/c2cccn2C)S1	/	1	101	1
COc1cc(N/N=C/c2ccccc2O)ncn1	83	17	100	1
Cc1ccc(NCc2ccc(O)c3ncccc23)cc1	100	-2	88	3
O=C(Nc1ccc(OC(F)(F)F)cc1)c1ccc2ccccc2n1	122	47*	94	3
O=c1cc(/C=C/c2ccccc2)oc2ccccc12	117	60*	99	7
Cc1ccc(Nc2nc(-c3cccnc3)cs2)cc1C	/	54*	92	2
COc1ccc(S(=O)(=O)N/N=C(/C)c2cccc(NC(=O)c3ccccc3Cl)c2)cc1	99	3	104	-1
CCC/C=C/c1ccc(CN2C(C)C(=O)N(Cc3cn(CCC4OCCCO4)nn3)CCS2(=O)=O)cc1 (stereo not drawn)	/	/	107	-1
COc1ccc(NC(=O)Nc2ccon2)c(OC)c1	97	56*	99	2
COc1ccc(C(C[N+](=O)[O-])c2c(C)[nH]n(-c3ccccc3)c2=O)cc1 (stereo not drawn)	/	17	99	1
COCc1cc(C)nc(OCC(=O)N/N=C/c2ccc(OC)c(OC)c2)c1C#N	105	63*	96	4
CCOc1ccccc1CN1CCN(Cc2[nH]c3ccccc3c2C)CC1CCO (stereo not drawn)	108	51*	105	-4
O=C(CCS(=O)(=O)c1ccccc1)Nc1nc(-c2ccccn2)cs1	102	54*	100	-2
NC(=O)c1cc(Br)cc2c3c([nH]c12)CCCC3	82	64*	88	2
Nc1nc(SCC(=O)Nc2ccc(OC(F)(F)F)cc2)[nH]c(=O)c1NC(=O)c1ccc(Br)o1	/	3	100	2
CCOC(=O)c1c(C)oc2cc(Br)c(OC(=O)N3CCOCC3)cc12	102	52*	128	1
CCOc1cc(C(=O)NC)cc(Br)c1OC	95	2	99	-1
Cc1ccc(NS(=O)(=O)c2cccc(C(=O)NNC(=O)c3cccn3C)c2)c(C)c1	/	2	102	4
COc1cccc(Nc2nc(-c3sc(N)nc3C)cs2)c1	108	105*	101	0
CC(=O)n1cc([C@@H]2C=C(C(=O)Nc3ccccc3)O[C@H](OCCCCO)C2)c2ccccc21	/	57*	105	-1
Cc1cc(-c2nnc(SCC(=O)Nc3nc(-c4ccc(Cl)cc4)cs3)o2)no1	/	5	97	2
Cc1ccc(OCCNCC(O)COc2ccccc2)cc1 (stereo not drawn)	/	66*	99	0
O=C1C(Cl)=C(Nc2ccc3cn[nH]c3c2)C(=O)c2ccccc21	/	70*	65*	-14
COc1ccc(NC(=S)NNC(=O)c2cccnc2)cc1OC	106	3	96	0
SMILES	STAT3 activator	AHR act	ABCB6 inh 2	FXN GAA850 act
COc1ccc(NC(=O)CSc2ccc3nnc(-c4cccnc4)n3n2)cc1	/	3	101	1
COc1ccc(-c2cc3cc(OC)c(OC)cc3cn2)cc1	/	65*	93	6
CN1CCN(c2ccccc2NC(=O)c2cc(Br)ccc2Cl)CC1	97	55*	93	0
CCSCCOC(=O)C1=C(C)NC2=C(C(=O)CCC2)C1c1coc2ccccc2c1=O (stereo not drawn)	144*	23	90	0
Cc1cccc(NC(=S)Nc2ccccn2)c1	/	58*	83	3
Cc1ccc(N/C=C/C(=O)c2ccccc2)cc1Br	/	55*	99	3
COc1ccc2c(c1)c1nnc(SCC(=O)N3C(C)CCCC3C)nc1n2C (stereo not drawn)	95	50*	88	1
CC(=O)c1ccc(Nc2cc(C)nc3nc(C)nn23)cc1	99	0	101	-1
CCOC(=O)CCNCc1ccc(OC)c(OC)c1	/	-1	97	0
Cc1nn(-c2ccccc2)nc1C(=O)NN	/	6	98	-1
COc1ccc(NC(=O)CSc2nnc(-c3ccccn3)n2N)cc1Cl	99	73*	98	-1
O=S1(=O)CC(N2CCCCC2)CN1Cc1cn(Cc2ccc(Cl)cc2)nn1 (stereo not drawn)	/	/	92	/
Cc1cc(N)ccc1-n1c(C)ccc1C	112	110*	93	3
Cc1ccc(Nc2cc(C)nc3nc(C)nn23)c(C)c1	105	17	100	-4
CCCn1c(NC(=O)C2CCN(C(=O)c3ccc(F)cc3)CC2)nc2ccccc21	/	-1	96	3
Cc1ccc(SCc2nc(N)nc(Nc3ccccc3C)n2)c(C)c1	89	27	98	5
COc1ccccc1Nc1nc(NCCC(C)C)nc(N)c1[N+](=O)[O-]	/	49*	99	3
Oc1ccccc1-n1c(-c2ccccc2)ccc1-c1ccccc1	/	51*	99	-2
Cc1sc2c(c1C)c(=O)n(-c1cccc(C(F)(F)F)c1)c(=O)n2CC(=O)NCc1ccco1	94	-1	94	-1
Cc1cc(C)cc(Nc2cc(C)nc3nc(C)nn23)c1	103	51*	99	0
COc1cc(/C=N/n2cc(-c3ccccc3)[nH]c2=S)cc(OC)c1O	/	23	93	-1
Cc1ccc(NC(=O)c2cccc(-n3cnnn3)c2)cc1Cl	/	56*	98	-1
Cc1cccc(N2C(=O)N3[C@H](c4ccc(Cl)cc4)[C@@H]4C(=O)N(C5CCCCC5)C(=O)[C@@H]4[C@]3(Cc3ccc(Cl)cc3)C2=O)c1	/	2	101	10*
CCC/C(=N/NC(=O)c1ccc2c(c1)OCO2)c1cccs1	108	64*	101	3
Cc1ccc2[nH]c3nc(N/N=C/c4cccc(O)c4)nnc3c2c1	/	26	97	1
SMILES	STAT3 activator	AHR act	ABCB6 inh 2	FXN GAA850 act
CCOc1ccc(Br)cc1C(=O)N/N=C/c1c[nH]c2ccccc12	/	47*	94	1
C(=C\c1ccccn1)/c1ccccn1	/	4	108	5
O=C1Nc2ccccc2/C1=C/c1cnc(-c2ccccc2)[nH]1	/	73*	97	6
Cn1c(SCc2nc3ccccc3c(=O)[nH]2)nc2ccccc21	87	61*	102	1
O=C1CCC/C1=C/Nc1ccc2c(c1)OCO2	108	73*	93	-1
N#C/C(=C\c1c[nH]c2ccccc12)C(=O)NC1CC1	/	-4	100	5
O=[N+]([O-])c1cccc(-c2ccc(/C=N/n3c(-c4ccccc4)n[nH]c3=S)o2)c1	108	10	101	0
O=C(/C=C/c1ccccc1)NC(=O)c1ccccc1O	/	-3	97	5
O=C(Nc1ccc(S(=O)(=O)NC2=NCCCCC2)cc1)c1ccc(=O)[nH]c1	105	-2	100	-1
C=CCn1c(N)c(-c2nc3ccccc3n2C)sc1=S	87	15	92	1
Cc1cc(C)c2nc(-c3ccccn3)cc(C(=O)N3CCCC3)c2c1	/	56*	103	3
